Measured values published in publication PMC7693203 (Epilepsia, 2020).
Like-named read-outs stand apart in the source and are kept apart here. Marks after values point to notes of the source that are not given here.

Legend:
[1] = Other safety parameters for all six trials; assay type: in vivo, human; details: result in words
How it was run: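 Safety was assessed in open-label, fixed-sequence phase 1 trials in healthy volunteers and in randomized, double-blind, placebo-controlled phase 2 trials in epilepsy patients. Assessments covered treatment-emergent adverse events, clinical laboratory evaluations, vital signs, 12-lead ECGs, physical examinations and the C-SSRS questionnaire. The safety population comprised subjects given at least one dose. In CYP3A4 trials, volunteers also needed at least one postdose assessment.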

[2] = test system: CYP3A4/2C19; details: result in words
[3] = target: T1, CYP3A4 (Homo sapiens, UniProt P08684); details: result in words
[4] = not given; remark: listed apart in the source
[5] = steady-state CBD, healthy volunteers; result in words; cited from earlier work
[6] = cited from earlier work; for Abdominal pain / Chromaturia / Diarrhea / Fatigue / Flatulence / Headache / Hepatic enzyme increased / Nausea / Somnolence: healthy volunteers
[7] = cited from earlier work
[8] = cited from earlier work; remark: listed apart in the source
[9] = result in words; cited from earlier work
[10] = target: T1, CYP3A4; details: result in words, cited from earlier work
[11] = test system: UGT1A9; details: in vitro; result in words; cited from earlier work
[12] = test system: UGT2B7; details: in vitro; result in words; cited from earlier work
[13] = test system: CYP3A4/2C19; test: clinical; details: human, in vivo, 750 mg
[14] = target: T1, CYP3A4; test: clinical; details: in vivo, 750 mg
[15] = target: CYP2C19 (Homo sapiens, UniProt P33261); test: clinical; details: in vivo, 750 mg
[16] = trial 17074, healthy volunteers, N = 16
[17] = trial 17075, healthy volunteers, N = 32
[18] = trial 1543, healthy volunteers, N = 77
[19] = trial 1543 groups 1 + 2 (DDI CLB), n = 27
[20] = trial 1543 groups 3 + 4 (DDI STP), n = 24
[21] = trial 1543 groups 5 + 6 (DDI VPA), n = 26
[22] = trial 1428, patients with epilepsy, N = 16
[23] = trial 1428, patients with epilepsy, N = 20
[24] = trial 1447, patients with epilepsy, N = 28
[25] = trial 1447, patients with epilepsy, N = 34

T1 sequence (P08684 whole entry): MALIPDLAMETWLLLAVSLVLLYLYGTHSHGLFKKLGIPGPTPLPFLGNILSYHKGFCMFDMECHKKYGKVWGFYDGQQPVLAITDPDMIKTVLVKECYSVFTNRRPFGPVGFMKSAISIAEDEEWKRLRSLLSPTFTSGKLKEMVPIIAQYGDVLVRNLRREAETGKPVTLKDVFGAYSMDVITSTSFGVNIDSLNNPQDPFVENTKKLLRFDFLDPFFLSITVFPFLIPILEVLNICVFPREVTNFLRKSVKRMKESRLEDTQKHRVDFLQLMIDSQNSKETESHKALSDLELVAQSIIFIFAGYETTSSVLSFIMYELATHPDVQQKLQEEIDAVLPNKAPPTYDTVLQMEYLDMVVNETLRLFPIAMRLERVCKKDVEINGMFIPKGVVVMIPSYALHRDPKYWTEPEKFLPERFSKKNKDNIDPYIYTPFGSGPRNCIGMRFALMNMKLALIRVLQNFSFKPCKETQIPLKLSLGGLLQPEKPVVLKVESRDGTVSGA
Chain of CYP2C19 (P33261 whole entry): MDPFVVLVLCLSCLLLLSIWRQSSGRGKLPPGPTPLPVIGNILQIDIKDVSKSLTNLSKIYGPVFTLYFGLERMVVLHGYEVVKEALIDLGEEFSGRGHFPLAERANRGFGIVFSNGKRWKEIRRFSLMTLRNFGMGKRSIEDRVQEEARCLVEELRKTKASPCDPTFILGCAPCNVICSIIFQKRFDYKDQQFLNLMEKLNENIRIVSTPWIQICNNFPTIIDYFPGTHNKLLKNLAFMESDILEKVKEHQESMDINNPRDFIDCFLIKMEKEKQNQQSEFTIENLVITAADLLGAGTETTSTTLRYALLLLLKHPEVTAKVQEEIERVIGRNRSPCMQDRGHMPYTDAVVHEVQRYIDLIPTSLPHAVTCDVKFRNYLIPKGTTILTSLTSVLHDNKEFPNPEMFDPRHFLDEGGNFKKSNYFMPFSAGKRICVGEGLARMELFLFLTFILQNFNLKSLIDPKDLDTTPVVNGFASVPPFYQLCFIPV

## C=C(C)[C@@H]1CCC(C)=C[C@H]1c1c(O)cc(CCCCC)cc1O [CBD, cannabidiol]
[1]
  instances that met Hy’s law criteria for potential drug‐induced liver injury: no instances
  suicidal ideation or behavior by C‐SSRS: No suicidal ideation or behavior
[2]
  t ½ with concomitant RIF: unaffected
[3]
  clearance with concomitant ITC: unaffected
  effect of concomitant steady‐state ITC on exposure: did not affect
  t ½ with concomitant ITC: unaffected
[16]
  AEs leading to withdrawal: 0 (0) n (%)
  Abdominal pain: 0 (0) n (%)
  Death: 0 (0) n (%)
  Diarrhea: 3 (19) n (%)
  Fatigue: 0 (0) n (%)
  Flatulence: 0 (0) n (%)
  Headache: 2 (13) n (%)
  Hepatic enzyme increased: 0 (0) n (%)
  Nausea: 4 (25) n (%)
  Patient with at least 1 AE: 16 (100) n (%)
  Serious AEs: 0 (0) n (%)
  Severe AEs: 0 (0) n (%)
  Somnolence: 4 (25) n (%)
Trial 17074, healthy volunteers, N = 16, rifampicin coadministered
  Chromaturia: 13 (81) n (%)
Trial 17074, overall, 16 subjects, CBD as two single doses
  healthy volunteers reporting AEs: 100%
Trial 17074, after CBD alone, during RIF treatment, or after CBD and RIF, of 16
  healthy volunteers reporting AEs: 44%
Trial 17074, result in words
  elevations in transaminase levels as AEs or laboratory evaluations: no reports
[4]; [17]
  AEs leading to withdrawal: 0 (0) n (%)
  Abdominal pain: 2 (6) n (%)
  Chromaturia: 0 (0) n (%)
  Death: 0 (0) n (%)
  Diarrhea: 3 (9) n (%)
  Fatigue: 2 (6) n (%)
  Flatulence: 0 (0) n (%)
  Headache: 6 (19) n (%)
  Hepatic enzyme increased: 0 (0) ^c n (%)
  Nausea: 2 (6) n (%)
  Patient with at least 1 AE: 20 (63) n (%)
  Serious AEs: 0 (0) n (%)
  Severe AEs: 0 (0) n (%)
  Somnolence: 3 (9) n (%)
[4]; trial 17075, overall, 32 subjects, CBD as two single doses
  healthy volunteers reporting AEs: 63%
[4]; trial 17075 FLU arm, overall, of 16
  healthy volunteers reporting AEs: 44%
[4]; trial 17075 ITC arm, overall, of 16
  healthy volunteers reporting AEs: 81%
[5]
  effect of concomitant STP on exposure: no effect
  effect of concomitant VPA on exposure: did not affect
[6]; [18]
  AEs leading to withdrawal: 6 (8) n (%)
  Death: 0 (0) n (%)
  Patient with at least 1 AE: 72 (94) n (%)
  Serious AEs: 0 (0) n (%)
  Severe AEs: 2 (3) n (%)
[6]; trial 1543, of 77, early in the trial
  subjects who experienced an AE of rash: 12%
[6]; trial 1543, of 77
  healthy volunteers who experienced an AE: 94%
[6]; trial 1543, result in words
  elevations in transaminase levels as AEs or laboratory evaluations: no reports
[6]; [19]
  Abdominal pain: 7 (26) n (%)
  Chromaturia: 0 (0) n (%)
  Diarrhea: 7 (26) n (%)
  Fatigue: 14 (52) n (%)
  Flatulence: 0 (0) n (%)
  Headache: 13 (48) n (%)
  Hepatic enzyme increased: 0 (0) n (%)
  Nausea: 8 (30) n (%)
  Somnolence: 5 (19) n (%)
[6]; [20]
  Abdominal pain: 7 (29) n (%)
  Chromaturia: 0 (0) n (%)
  Diarrhea: 13 (54) n (%)
  Fatigue: 8 (33) n (%)
  Flatulence: 6 (25) n (%)
  Headache: 9 (38) n (%)
  Hepatic enzyme increased: 0 (0) n (%)
  Nausea: 6 (25) n (%)
  Somnolence: 8 (33) n (%)
[6]; [21]
  Abdominal pain: 7 (27) n (%)
  Chromaturia: 0 (0) n (%)
  Diarrhea: 15 (58) n (%)
  Fatigue: 14 (54) n (%)
  Flatulence: 1 (4) n (%)
  Headache: 8 (31) n (%)
  Hepatic enzyme increased: 0 (0) n (%)
  Nausea: 8 (31) n (%)
  Somnolence: 7 (27) n (%)
[7]; trial 1428, of 20
  patients with epilepsy reporting AEs: 75%
[7]; [22]
  Abdominal pain: 1 (6) n (%)
  Chromaturia: 0 (0) n (%)
  Diarrhea: 6 (38) n (%)
  Fatigue: 1 (6) n (%)
  Flatulence: 0 (0) n (%)
  Headache: 1 (6) n (%)
  Hepatic enzyme increased: 0 (0) ^d n (%)
  Nausea: 3 (19) n (%)
  Somnolence: 2 (13) n (%)
[7]; [23]
  AEs leading to withdrawal: 1 (5) n (%)
  Death: 0 (0) n (%)
  Patient with at least 1 AE: 15 (75) n (%)
  Serious AEs: 1 (5) n (%)
  Severe AEs: 1 (5) n (%)
[8]; trial 1447, of 34
  patients with epilepsy reporting AEs: 68%
[8]; [24]
  Abdominal pain: 0 (0) n (%)
  Chromaturia: 0 (0) n (%)
  Diarrhea: 16 (57) n (%)
  Fatigue: 3 (11) n (%)
  Flatulence: 0 (0) n (%)
  Headache: 0 (0) n (%)
  Hepatic enzyme increased: 0 (0) ^e n (%)
  Nausea: 4 (14) n (%)
  Somnolence: 1 (4) n (%)
[8]; [25]
  AEs leading to withdrawal: 2 (6) n (%)
  Death: 0 (0) n (%)
  Patient with at least 1 AE: 23 (68) n (%)
  Serious AEs: 2 (6) n (%)
  Severe AEs: 1 (3) n (%)
[8]; trial 1447
  elevations in transaminase levels reported as AEs: three
[9]
  PPB when VPA and CBD are combined in vitro: not affected
[10]; human liver microsomes
  inhibition of CYP3A4: potently inhibits
[10]; in vitro data
  inhibition of CYP3A4: potent inhibitor
[11]
  inhibition of UGT1A9: potently inhibits
[12]
  inhibition of UGT2B7: potently inhibits
[13]
  half-life: 32.5 h
[14]
  half-life: 56.8 h
[15]
  half-life: 51.2 h
